Hits are enriched below; roughly 1.9% of the tested compounds scored in any of these assays.
HCV core dimer = inhibitors of HCV core protein dimerization, primary screen, biochemical, TR-FRET, high-throughput. TR-FRET GST/Flag-core106 dimerization, 1536-well. inhibition, % at 5 µM. hit rate 0.33% among 300,000. AID 1899, 2009;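 active means inhibition above the mean of all tested compounds plus 3 SD, set per screening campaign, cut at about 45% in these data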
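Material: GST/Flag-tagged HCV core106 proteins. Incubation: 4 h, 22.5 °C incubation. Read-out basis: inhibition (%) from 671 over 617 nm ratio. Measured by: TR-FRET, excitation 340 nm, emission 617 and 671 nm.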
HCV NS3 hel inh = inhibitors of HCV NS3 helicase, primary screen, biochemical, Cy5 molecular beacon fluorescence. Hepatitis C virus NS3 helicase. NS3 helicase DNA unwinding. inhibition, % at 10.9 µM. hit rate 0.56% among 290,000. AID 1800, 2009;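 active means inhibition above the mean of all tested compounds plus 3 SD, set per campaign, cut at about 35% in these data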;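 further: 0% = DMSO wells and 100% = thioflavine S control wells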
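System: HCV NS3 helicase fragment; control set: DMSO and thioflavine S; technique: Cy5 fluorescence at 0 and 60 min, beacon hairpin quenching; reagent: beacon DNA duplex substrate plus ATP; replicates: singlicate; schedule: 1 h reaction at 25 °C, ATP-initiated; medium: MOPS buffer pH 6.5 with MgCl2, DTT, Tween20, BSA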
DNA FID counter = compounds displacing fluorescent DNA intercalator, primary screen, artefact control for HCV NS3 helicase inhibitor project, biochemical, FID fluorescence; AID 1845, 2009; DNA fluorescent intercalator displacement; hit rate 0.17% among 290,000; inhibition, % at 7.9 µM; in the data active means inhibition above about 37%;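 further: 0% = vehicle and 100% = reference compound; higher means more ethidium bromide displaced from hairpin DNA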
GPR7 antag = GPR7 receptor antagonists, primary screen, cell-based, fluorescence, single concentration; GPR7-expressing cells, fluorescence antagonist assay; Neuropeptides B/W receptor type 1 (Homo sapiens), P48145; hit rate 1.1% among 290,000; inhibition, % at 4.4 µM; in the data active means inhibition above about 16%, passing the limit was not always enough;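 further: cells stimulated with the agonist NPW; 0% = agonist with vehicle and 100% = vehicle without agonist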
Target sequence (P48145 whole entry, looked up): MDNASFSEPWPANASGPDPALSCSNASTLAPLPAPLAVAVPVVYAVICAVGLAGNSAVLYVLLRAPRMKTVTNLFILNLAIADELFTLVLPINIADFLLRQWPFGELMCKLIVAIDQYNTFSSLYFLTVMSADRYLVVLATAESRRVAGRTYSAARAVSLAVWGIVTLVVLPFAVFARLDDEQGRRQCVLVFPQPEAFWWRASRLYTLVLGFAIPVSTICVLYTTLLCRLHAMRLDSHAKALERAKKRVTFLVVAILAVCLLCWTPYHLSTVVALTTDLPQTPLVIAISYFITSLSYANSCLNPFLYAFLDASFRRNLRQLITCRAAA
p-CIP stab down = p/CIP-EGFP fusion destabilizers, primary screen, fluorescence, F442A cells | decrease of EGFP signal, % at 10 µM | 16 h | hit rate 0.01% among 290,000 | Q05BA5 | AID 1984, 2009;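 active means EGFP signal decrease of at least 30% at 10 µM or well 3 SD below plate mean, unless failing retest; inactive means the rest, including hits failing retest or dose response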
GPR7 antag cf = GPR7 receptor antagonists, confirmation, cell-based, fluorescence, single concentration; shares compounds with GPR7 antag; GPR7-expressing cells, calcium fluorescence antagonist mode; inhibition, % at 4.4 µM; hit rate 52% among 2,400; in the data active means inhibition above about 24%;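 further: stimulated with the GPR7 agonist NPW; 0% = agonist plus vehicle and 100% = vehicle alone without agonist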
MCHR1 antagonist = MCHR1 antagonists in cells, counter-screen for GPR7 antagonist project, cell-based, fluorescence, human; shares compounds with GPR7 antag; MCHR1-expressing cells, fluorescence antagonist assay; inhibition, % at 4.4 µM; hit rate 62% among 2,400; AID 2148, 2009; in the data active means inhibition above about 22%;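 further: 0% = vehicle with agonist and 100% = vehicle without agonist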
Starred values were filed as active, the others as inactive; nt = not tested or not shown.

SMILES	HCV core dimer	HCV NS3 hel inh	DNA FID counter	GPR7 antag	p-CIP stab down	GPR7 antag cf	MCHR1 antagonist
Nc1c(C(=O)NCc2ccc3c(c2)OCO3)nnn1Cc1ccc(Br)cc1	-3.2	-4.4	-9.0	23.7*	-1.3	26.8*	21.0
COc1ccc(C)cc1N(C(=O)c1ccco1)C(C(=O)NC1CCCC1)c1ccc(N2CCOCC2)cc1 (configuration not stated)	-8.9	1.5	-49.9	-3.4	-17.8	nt	nt
CCN(CC(=O)Nc1ccccc1C(F)(F)F)C(=O)Cc1ccccc1	-7.3	29.9	-22.9	-4.1	0.8	nt	nt
CC(C)Cc1ccc(C(C)C(=O)Nc2ccccc2O)cc1 (configuration not stated)	0.3	3.5	-13.8	69.2*	-17.7	88.8*	93.8*
Cc1cc(=O)oc2c(CN3CCCCC3)c(O)c(Cl)cc12	1.2	23.9	-11.1	9.3	0.0	nt	nt
CCN(CC)c1ccc(S(=O)(=O)N2CCOCC2)cc1NC(=O)CSC(=S)N1CCCC1	7.9	-3.9	-38.3	44.3*	-8.6	24.4*	48.4*
COc1ccc(C)cc1NS(=O)(=O)c1ccc(NC(=O)CN(c2cc([N+](=O)[O-])ccc2C)S(C)(=O)=O)cc1	2.8	-26.7	9.2	16.7	9.1	nt	nt
CN(C)c1ccc(/C=C(\C#N)c2ccccn2)cc1	-11.0	-6.5	-1.6	30.0*	-8.0	8.8	47.2*
O=S(=O)(NCc1cccnc1)c1ccc2c(c1)OCCO2	3.5	8.4	2.2	22.8*	-7.5	-18.8	17.5
COC(=O)c1ccc(NC(=O)Nc2cccc(F)c2)cc1	3.0	-29.4	7.4	31.6*	-2.6	53.7*	64.6*
O=C(NCc1ccc2c(c1)OCO2)C(=O)NCC1OCCN1S(=O)(=O)c1ccc(Cl)cc1 (configuration not stated)	4.4	-1.5	-39.6	2.8	2.0	nt	nt
CN(C)S(=O)(=O)Oc1ccsc1C(=O)Nc1ccc(Cl)c(Cl)c1	-3.3	-5.5	10.3	27.8*	12.8	21.4	58.1*
O=C(NS(=O)(=O)Oc1cccc(F)c1)OC[C@@H]1CCCN2CCCCC12 (some centres not stated)	-4.5	22.4	-5.8	22.6*	0.8	-10.7	9.9
COc1ccc(OC)c(C(c2nnnn2C2CCCC2)N2CCc3ccccc3C2)c1 (configuration not stated)	15.4	-14.0	-29.9	14.0	-12.5	nt	nt
CC(Nc1nc(-c2ccccc2)nc2ccccc12)c1ccccc1 (configuration not stated)	-8.9	-38.6	17.6	-25.9	-2.0	nt	nt
O=C(CSc1ccc(Br)cc1)N1CCN(S(=O)(=O)c2ccccc2)CC1	6.0	6.8	-40.9	17.6	11.9	nt	nt
CN(C)CC(=O)Nc1cc(C(F)(F)F)ccc1Cl	-0.6	4.4	4.4	-5.3	9.7	nt	nt
COC(=O)CCC(=O)N(CCN(Cc1ccccc1)C(=O)CCC(=O)OC)Cc1ccccc1	2.8	nt	nt	nt	nt	nt	nt
COc1cc2nc(NC(=O)c3ccc(F)cc3Cl)sc(=O)c2cc1OC	6.5	2.6	-6.2	-3.2	-3.5	nt	nt
CCCCCCCCCCOC(=O)Cn1c(COc2cccc(C)c2)[n+](C)c2ccccc21	-2.9	-54.8	24.2	45.2*	7.1	67.7*	85.3*
O=C(Nc1ccc2c(c1)CCCN2C(=O)c1ccco1)c1cc([N+](=O)[O-])ccc1Cl	2.5	nt	nt	nt	nt	nt	nt
CCc1ccc(Cn2nnc(C(=O)Nc3ccc(OC)cc3OC)c2N)cc1	-0.3	-8.7	-5.4	25.3*	0.7	42.0*	18.7

Screens from PubChem BioAssay.
